Laboratory results taken from ChEMBL document CHEMBL4387708, “Enhancement of Benzothiazoles as Pteridine Reductase-1 Inhibitors for the Treatment of Trypanosomatidic Infections” (J Med Chem, 2019).
pIC50: −log10 of the molar value. ≈ marks a conversion by molar mass, not a printed value. Calls of active or inactive are those of the source. No cut-off for these calls is given here.

Key:
Trypanosoma cruzi = assay: Growth inhibition of trypomastigote form of Trypanosoma cruzi Y infected in human U2OS cells at 50 uM measured after 72 hrs by DRAQ5 DNA dye based confocal microscopic analysis relative to control; format: organism-based; details: Trypanosoma cruzi, Y, U2OS, read-out: GI
[1] = biological target: T1, Pteridine reductase 1 (Leishmania major) (UniProt Q01782); assay: Inhibition of Leishmania major pteridine reductase 1 at 50 uM using di-hydrobiopterine as substrate in presence of NADPH relative to control
T1 sequence (whole entry): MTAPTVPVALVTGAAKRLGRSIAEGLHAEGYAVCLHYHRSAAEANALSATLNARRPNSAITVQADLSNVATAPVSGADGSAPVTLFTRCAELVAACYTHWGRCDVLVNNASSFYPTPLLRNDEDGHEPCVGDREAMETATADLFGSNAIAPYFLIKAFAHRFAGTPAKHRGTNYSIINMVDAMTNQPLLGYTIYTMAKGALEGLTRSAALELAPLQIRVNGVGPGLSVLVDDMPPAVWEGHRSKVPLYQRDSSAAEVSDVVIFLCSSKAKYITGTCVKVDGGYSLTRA
Outline: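 Photometric PTR1 assay with NADPH and dihydrobiopterin substrate. H₄B formation is coupled non-enzymatically to cytochrome c reduction, read as signal increase at 550 nm.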

Trypanosoma brucei = assay: Growth inhibition of Trypanosoma brucei bloodstream forms at 10 uM measured after 72 hrs by resazurin-based fluorescence assay relative to control; format: organism-based; details: Trypanosoma brucei, read-out: GI
[2] = biological target: Voltage-gated inwardly rectifying potassium channel KCNH2 (Homo sapiens, UniProt Q12809); assay: Displacement of Tracer Red from human ERG by fluorescence polarization assay
Cytochrome P450 3A4 = Cytochrome P450 3A4 (Homo sapiens, UniProt P08684); assay: Inhibition of human CYP3A4 expressed in baculovirus infected insect cells using beetle D-luciferin as substrate preincubated for 30 mins followed by NADPH addition and measured after 30 mins by CYP450-Glo assay
[3] = Mitochondrial toxicity in human 786-O cells measured after 6 hrs by MitoTracker Red chloromethyl-X-rosamine based assay; format: cell-based, 786-0
[4] = Thermodynamic solubility of the compound in pure water after 24 hrs by spectrophotometric method; format: physicochemical; details: read-out: Therm_solubility
Outline: (§1)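 Over-saturated suspensions (theoretical maximum 100 µg/mL) in water, PBS, PBS + 10% DMSO or PBS + 50% DMSO were stirred at 1200 rpm for 24 h at 25 °C. They were filtered at 0.2 µm and diluted 1:1 with ACN. Concentration was quantified by UV using a molar extinction coefficient determined at 340 nm.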

[5] = Thermodynamic solubility of the compound in phosphate buffered saline after 24 hrs by spectrophotometric method; format: physicochemical; details: read-out: Therm_solubility; outline: as §1
[6] = Thermodynamic solubility of the compound in phosphate buffered saline/10%DMSO after 24 hrs by spectrophotometric method; format: physicochemical; details: read-out: Therm_solubility; outline: as §1
[7] = Thermodynamic solubility of the compound in phosphate buffered saline/50%DMSO after 24 hrs by spectrophotometric method; format: physicochemical; details: read-out: Therm_solubility; outline: as §1
CYP2C9 = assay: Selectivity index ratio of IC50 for CYP2C9 (unknown origin) to EC50 for growth inhibition of Trypanosoma brucei bloodstream forms; format: toxicity; details: read-out: Ratio IC50/EC50
CYP3A4 = assay: Selectivity index ratio of IC50 for CYP3A4 (unknown origin) to EC50 for growth inhibition of Trypanosoma brucei bloodstream forms; format: toxicity; details: read-out: Ratio IC50/EC50
[8] = Selectivity index ratio of GI50 for human A549 cells to EC50 for growth inhibition of Trypanosoma brucei bloodstream forms; format: toxicity; details: read-out: Ratio GI50/EC50
[9] = Selectivity index ratio of GI50 for human U2OS cells to EC50 for growth inhibition of Trypanosoma brucei bloodstream forms; format: toxicity; details: read-out: Ratio GI50/EC50
[10] = Selectivity index ratio of NOAEL for human THP1 cells to EC50 for growth inhibition of Trypanosoma brucei bloodstream forms; format: toxicity; details: read-out: Selectivity Index
[11] = Cmax in BALB/c mouse at 1 mg/kg, iv by LC-MS analysis; format: ADME, organism-based; design: dose 1 mg/kg, route intravenous; details: in vivo
Outline: (§2)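 Snapshot PK in healthy BALB/c mice. Free compound given in 8% DMSO at 1 mg/kg IV or 20 mg/kg per os; for the formulated arm it was solubilized with hydroxypropyl-β-cyclodextrin (50%) and given at 20 mg/kg per os. Plasma levels were quantified by LC-MS on a C18 column with triple-quadrupole ESI detection in positive ion mode.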

[12] = Cmax in BALB/c mouse at 20 mg/kg, po by LC-MS analysis; format: ADME, organism-based; design: dose 20 mg/kg, route oral; details: in vivo; outline: as §2
[13] = Cmax in BALB/c mouse at 20 mg/kg, po co-formulated with hydroxypropyl-beta-cyclodextrin by LC-MS analysis; format: ADME, organism-based; design: dose 20 mg/kg, route oral; details: in vivo; outline: as §2
[14] = AUC in BALB/c mouse at 1 mg/kg, iv by LC-MS analysis; format: ADME, organism-based; details: in vivo; outline: as §2
[15] = AUC in BALB/c mouse at 20 mg/kg, po co-formulated with hydroxypropyl-beta-cyclodextrin by LC-MS analysis; format: ADME, organism-based; details: in vivo; outline: as §2
[16] = Half-life in BALB/c mouse at 1 mg/kg, iv by LC-MS analysis; format: ADME, organism-based; details: in vivo; outline: as §2
[17] = Clearance in BALB/c mouse at 20 mg/kg, po by LC-MS analysis; format: ADME, organism-based; details: in vivo; outline: as §2
[18] = tested on: Trypanosoma brucei brucei; assay: Antitrypanosomal activity against red-shifted luciferase expressing Trypanosoma brucei brucei GVR35 infected in BALB/c mouse assessed as reduction in parasite infection at 40 mg/kg, po administered twice a day as suspension in hydroxypropyl-beta-cyclodextrin solution by bioluminescence assay; format: functional, organism-based
Outline: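 T. b. brucei GVR35 (luciferase-expressing) was given IP to BALB/c mice as blood carrying 1 x 10⁵ parasites from a donor mouse at first-peak parasitemia; controls received PBS. Compound was given orally as a suspension in (2-hydroxypropyl)-β-cyclodextrin solution at 40 mg/kg twice daily. […] Parasite load was read by bioluminescence imaging after subcutaneous D-luciferin under isoflurane, as total flux per ROI.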

[19] = Selectivity ratio of IC50 for Leishmania major pteridine reductase 1 to IC50 for N-terminal His-tagged Trypanosoma brucei pteridine reductase 1

Chain of Cytochrome P450 3A4 (P08684 whole entry): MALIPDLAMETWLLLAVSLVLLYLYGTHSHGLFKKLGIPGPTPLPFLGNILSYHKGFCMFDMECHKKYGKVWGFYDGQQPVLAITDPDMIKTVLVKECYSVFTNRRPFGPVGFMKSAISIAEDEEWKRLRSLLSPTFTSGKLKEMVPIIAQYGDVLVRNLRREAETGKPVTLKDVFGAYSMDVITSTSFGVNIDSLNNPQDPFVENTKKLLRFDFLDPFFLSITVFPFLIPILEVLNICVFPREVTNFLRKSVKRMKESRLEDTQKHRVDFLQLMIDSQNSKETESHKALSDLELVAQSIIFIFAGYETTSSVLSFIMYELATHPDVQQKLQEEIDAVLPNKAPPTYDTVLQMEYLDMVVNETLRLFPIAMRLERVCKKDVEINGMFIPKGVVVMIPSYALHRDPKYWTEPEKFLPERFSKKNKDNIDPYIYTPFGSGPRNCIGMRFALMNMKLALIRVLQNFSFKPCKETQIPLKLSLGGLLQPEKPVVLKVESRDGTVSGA
Chain of Voltage-gated inwardly rectifying potassium channel KCNH2 (Q12809 whole entry): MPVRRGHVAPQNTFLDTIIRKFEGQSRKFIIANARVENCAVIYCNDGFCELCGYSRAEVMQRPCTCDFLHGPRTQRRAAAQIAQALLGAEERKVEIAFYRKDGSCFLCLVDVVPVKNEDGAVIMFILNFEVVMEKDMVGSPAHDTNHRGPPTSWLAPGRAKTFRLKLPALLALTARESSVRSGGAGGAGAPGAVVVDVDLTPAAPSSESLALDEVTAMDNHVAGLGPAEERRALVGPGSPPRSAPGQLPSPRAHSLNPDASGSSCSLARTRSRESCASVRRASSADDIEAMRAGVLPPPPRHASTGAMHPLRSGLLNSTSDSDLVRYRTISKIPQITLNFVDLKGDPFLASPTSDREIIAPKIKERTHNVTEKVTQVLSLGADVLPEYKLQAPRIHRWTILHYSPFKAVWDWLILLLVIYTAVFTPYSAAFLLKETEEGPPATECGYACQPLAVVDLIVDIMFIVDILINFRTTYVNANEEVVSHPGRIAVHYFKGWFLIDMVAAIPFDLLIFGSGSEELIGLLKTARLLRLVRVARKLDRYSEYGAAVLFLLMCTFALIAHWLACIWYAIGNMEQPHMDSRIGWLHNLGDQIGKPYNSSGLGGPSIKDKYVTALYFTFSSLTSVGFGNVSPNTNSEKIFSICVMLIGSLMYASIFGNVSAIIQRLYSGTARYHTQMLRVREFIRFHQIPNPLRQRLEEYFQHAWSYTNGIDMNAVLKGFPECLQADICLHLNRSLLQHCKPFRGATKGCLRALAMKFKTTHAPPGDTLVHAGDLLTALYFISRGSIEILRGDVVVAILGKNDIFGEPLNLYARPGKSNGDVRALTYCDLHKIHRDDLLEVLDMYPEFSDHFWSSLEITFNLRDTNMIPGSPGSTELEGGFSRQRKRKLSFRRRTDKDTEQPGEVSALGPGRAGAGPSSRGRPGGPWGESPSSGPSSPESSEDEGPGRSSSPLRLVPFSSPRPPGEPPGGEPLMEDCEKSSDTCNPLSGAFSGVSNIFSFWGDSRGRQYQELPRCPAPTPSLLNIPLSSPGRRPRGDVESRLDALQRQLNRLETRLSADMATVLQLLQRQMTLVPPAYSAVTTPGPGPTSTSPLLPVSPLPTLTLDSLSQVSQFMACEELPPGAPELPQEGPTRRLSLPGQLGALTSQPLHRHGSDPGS

Nc1nc2ccc(C(=O)NCc3ccccc3)cc2s1
inhibition at 50 µM (Trypanosoma cruzi): 51.3%
inhibition [1]: > 60%
inhibition at 10 µM (Trypanosoma brucei): > 60%
pIC50 [2]: < 4.60
pIC50 (Cytochrome P450 3A4): < 4.60
IC50 at 6 h [3]: > 25 µM
solubility thermodynamic at 24 h [4]: 13.1 µg/mL (≈ 46.3 µM)
solubility thermodynamic at 24 h [5]: 10.9 µg/mL (≈ 38.6 µM)
solubility thermodynamic at 24 h [6]: > 100 µg/mL
solubility thermodynamic at 24 h [7]: > 100 µg/mL
selectivity ratio (CYP2C9): > 10
selectivity ratio (CYP3A4): > 10
selectivity ratio [8]: > 10
selectivity ratio [9]: > 10
selectivity ratio [10]: > 10
Cmax [11]: 1630 ng/mL
Cmax [12]: 826 ng/mL
Cmax [13]: 13 µM
AUC [14]: 1057 ng·h/mL
AUC [15]: 7930 ng·h/mL
half-life [16]: 3.45 h
CL/F [17]: 68 mL/min/kg
Activity [18]: inactive
Ratio IC50 [19]: 2 to 100
